One block for each compound: values may come before it.
Legend:
[1] = 5 min; cited from earlier work
[2] = Biodistribution of [^18F]7 in rats after i.v. injection; type: in vivo, Sprague-Dawley rats; details: for Distribution, blood / Distribution, bone / Distribution, brain / Distribution, fat / Distribution, heart / Distribution, kidney / Distribution, liver / Distribution, lung / Distribution, muscle / Distribution, pancreas / Distribution, spleen: male Sprague-Dawley rats, mean ± SD
How it was run: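 Adult male Sprague-Dawley rats (170–250 g) under 2–3 % isoflurane/O2 received ~20–25 μCi/100 μL tracer (formulated in 3% HSA) via lateral tail vein. Killed at 5, 30, 60, 120 min, 4–8 rats per time; bone and fat taken only at 5 and 60 min (4 rats). Tissues weighed and gamma-counted alongside injectate standard dilution. Expressed as %ID/g, mean ± SD; Student's t-test.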

[3] = MicroPET imaging, myocardial tissue time-activity curves; type: in vivo; details: male Sprague-Dawley rats
[4] = 5 min post-i.v. injection, rats

Compound: CCCCCCCCC([18F])CCCCC1CC1CC(=O)O (racemic) [[^18F]FCPHA, trans-9-(RS)-[^18F]fluoro-3,4-(RS,RS) methyleneheptadecanoic acid]
uptake in rat myocardium [1]: approximately 1.5 %ID/gram tissue

Ratio of activity heart:blood [2, 4]: 2.55 | Ratio of activity heart:skeletal muscle [2, 4]: 8.3 | Uptake in heart at 30 min as percentage of the 5 min activity ([2]; 30 min post injection vs 5 min, rats): 35% | Uptake in heart relative to blood ([2]; 120 min post injection, rats): approximately 1.4 fold | Distribution, blood ([2]; 5 min post i.v. injection): 0.76 ± 0.05 %ID/gram | Distribution, blood ([2]; 30 min post i.v. injection): 0.75 ± 0.06 %ID/gram | Distribution, blood ([2]; 60 min post i.v. injection): 0.56 ± 0.06 %ID/gram | Distribution, blood ([2]; 120 min post i.v. injection): 0.26 ± 0.06 %ID/gram | metabolic defluorination (bone activity) ([2]; bone activity between 5 and 60 min, rats): no significant metabolic defluorination | Distribution, bone ([2]; 5 min post i.v. injection): 0.28 ± 0.01 %ID/gram | Distribution, bone ([2]; 60 min post i.v. injection): 0.33 ± 0.06 %ID/gram | Distribution, brain ([2]; 5 min post i.v. injection): 0.11 ± 0.01 %ID/gram | Distribution, brain ([2]; 30 min post i.v. injection): 0.13 ± 0.01 %ID/gram | Distribution, brain ([2]; 60 min post i.v. injection): 0.10 ± 0.01 %ID/gram | Distribution, brain ([2]; 120 min post i.v. injection): 0.06 ± 0.01 %ID/gram | Distribution, fat ([2]; 5 min post i.v. injection): 0.14 ± 0.02 %ID/gram | Distribution, fat ([2]; 60 min post i.v. injection): 0.17 ± 0.01 %ID/gram | Increase of activity in fat ([2]; from 5 to 60 min, rats, P = 0.04): 20% | Distribution, heart ([2]; 5 min post i.v. injection): 2.00 ± 0.44 %ID/gram | Distribution, heart ([2]; 30 min post i.v. injection): 0.72 ± 0.10 %ID/gram | Distribution, heart ([2]; 60 min post i.v. injection): 0.86 ± 0.28 %ID/gram | Distribution, heart ([2]; 120 min post i.v. injection): 0.34 ± 0.04 %ID/gram | Distribution, kidney ([2]; 5 min post i.v. injection): 1.30 ± 0.09 %ID/gram | Distribution, kidney ([2]; 30 min post i.v. injection): 1.26 ± 0.08 %ID/gram | Distribution, kidney ([2]; 60 min post i.v. injection): 1.02 ± 0.15 %ID/gram | Distribution, kidney ([2]; 120 min post i.v. injection): 0.52 ± 0.07 %ID/gram | Distribution, liver ([2]; 5 min post i.v. injection): 2.71 ± 0.37 %ID/gram | Distribution, liver ([2]; 30 min post i.v. injection): 1.39 ± 0.09 %ID/gram | Distribution, liver ([2]; 60 min post i.v. injection): 0.81 ± 0.10 %ID/gram | Distribution, liver ([2]; 120 min post i.v. injection): 0.49 ± 0.07 %ID/gram | Distribution, lung ([2]; 5 min post i.v. injection): 1.26 ± 0.32 %ID/gram | Distribution, lung ([2]; 30 min post i.v. injection): 0.87 ± 0.06 %ID/gram | Distribution, lung ([2]; 60 min post i.v. injection): 0.95 ± 0.27 %ID/gram | Distribution, lung ([2]; 120 min post i.v. injection): 0.52 ± 0.06 %ID/gram | Distribution, muscle ([2]; 5 min post i.v. injection): 0.23 ± 0.03 %ID/gram | Distribution, muscle ([2]; 30 min post i.v. injection): 0.24 ± 0.04 %ID/gram | Distribution, muscle ([2]; 60 min post i.v. injection): 0.21 ± 0.02 %ID/gram | Distribution, muscle ([2]; 120 min post i.v. injection): 0.12 ± 0.01 %ID/gram | Distribution, pancreas ([2]; 5 min post i.v. injection): 0.73 ± 0.07 %ID/gram | Distribution, pancreas ([2]; 30 min post i.v. injection): 0.50 ± 0.03 %ID/gram | Distribution, pancreas ([2]; 60 min post i.v. injection): 0.42 ± 0.04 %ID/gram | Distribution, pancreas ([2]; 120 min post i.v. injection): 0.28 ± 0.02 %ID/gram | Distribution, spleen ([2]; 5 min post i.v. injection): 0.94 ± 0.05 %ID/gram | Distribution, spleen ([2]; 30 min post i.v. injection): 0.63 ± 0.07 %ID/gram | Distribution, spleen ([2]; 60 min post i.v. injection): 0.57 ± 0.11 %ID/gram | Distribution, spleen ([2]; 120 min post i.v. injection): 0.40 ± 0.06 %ID/gram | accumulation in bone on PET images [3]: no evidence of accumulation in bone
Compound: O=C(O)CCCCCCCCCCCCCCc1ccc(OCC[18F])cc1 [[^18F]7, 15-(4-(2-[^18F]fluoroethoxy)phenyl)pentadecanoic acid]

Reference: PMC3061239 (Bioconjugate chemistry, 2010)
